# Source: PMC3817526 (Nmr in Biomedicine, 2013)
# Counter-ions that a name gives are not always drawn. Like-named read-outs stand apart in the source and are kept apart here.
# Columns and labels:
# [1] = system: gadoxetate-induced MRI liver enhancement; conditions: rats, cited from earlier work; for maximum hepatic MRI signal enhancement by gadoxetate: administration of OATP inhibitors
# [2] = molecular target: T1, rat Bsep (rBsep) (Rattus norvegicus, UniProt O70127); experiment: Inhibition of [3H]-taurocholate uptake into rBsep membrane vesicles; assay type: biochemical; conditions: read-out: IC50, [3H]-taurocholate uptake into vesicles expressing rBsep; geometric mean, 95% CL 109.8–153.2, n = 5
# T1 sequence (O70127 1-1321): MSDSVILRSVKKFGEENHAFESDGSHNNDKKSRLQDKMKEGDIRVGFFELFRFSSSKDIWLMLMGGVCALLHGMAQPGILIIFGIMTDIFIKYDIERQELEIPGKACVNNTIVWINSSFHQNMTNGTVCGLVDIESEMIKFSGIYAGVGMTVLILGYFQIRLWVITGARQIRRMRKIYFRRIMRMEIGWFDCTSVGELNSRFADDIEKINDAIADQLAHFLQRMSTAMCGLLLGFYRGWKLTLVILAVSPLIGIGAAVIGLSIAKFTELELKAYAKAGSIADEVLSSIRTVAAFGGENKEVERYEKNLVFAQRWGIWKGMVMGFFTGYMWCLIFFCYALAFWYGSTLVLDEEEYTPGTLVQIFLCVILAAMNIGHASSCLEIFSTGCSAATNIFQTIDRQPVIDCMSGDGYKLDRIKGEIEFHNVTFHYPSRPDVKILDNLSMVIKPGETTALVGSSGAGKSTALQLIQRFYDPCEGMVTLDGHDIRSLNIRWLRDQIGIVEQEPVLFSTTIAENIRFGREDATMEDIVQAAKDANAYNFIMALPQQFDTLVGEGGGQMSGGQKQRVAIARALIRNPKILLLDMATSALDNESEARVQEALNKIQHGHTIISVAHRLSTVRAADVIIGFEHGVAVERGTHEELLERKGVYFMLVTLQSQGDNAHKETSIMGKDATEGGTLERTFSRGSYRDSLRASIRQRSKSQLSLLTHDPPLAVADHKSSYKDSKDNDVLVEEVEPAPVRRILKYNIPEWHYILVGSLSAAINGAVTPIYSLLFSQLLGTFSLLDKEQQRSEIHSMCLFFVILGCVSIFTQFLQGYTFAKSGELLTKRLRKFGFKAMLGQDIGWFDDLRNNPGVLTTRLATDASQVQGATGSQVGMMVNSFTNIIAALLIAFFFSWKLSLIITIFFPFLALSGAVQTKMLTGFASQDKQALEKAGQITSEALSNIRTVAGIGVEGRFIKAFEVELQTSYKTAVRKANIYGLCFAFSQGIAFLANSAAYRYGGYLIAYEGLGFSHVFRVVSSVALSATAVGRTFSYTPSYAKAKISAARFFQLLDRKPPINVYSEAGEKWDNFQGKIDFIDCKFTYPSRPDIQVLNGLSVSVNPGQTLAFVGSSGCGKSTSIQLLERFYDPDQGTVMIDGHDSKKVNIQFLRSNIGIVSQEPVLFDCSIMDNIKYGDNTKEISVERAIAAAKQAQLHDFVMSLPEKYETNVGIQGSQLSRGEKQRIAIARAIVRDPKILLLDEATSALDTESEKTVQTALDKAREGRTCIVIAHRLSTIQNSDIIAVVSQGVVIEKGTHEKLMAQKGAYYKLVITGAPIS
# [3] = molecular target: rat Mrp2 (rMrp2) (Rattus norvegicus, UniProt Q63120); experiment: Inhibition of CDF uptake into rMrp2 membrane vesicles; assay type: biochemical; conditions: read-out: IC50, CDF uptake into vesicles expressing Mrp2; geometric mean, 95% CL 58.2–80.7, n = 4
# [4] = system: hepatic uptake and biliary excretion of gadoxetate; assay type: in vivo, rat; conditions: for Vmax, gadoxetate efflux into bile / k1, rate of gadoxetate uptake into the hepatocyte: mean ± SEM
# How it was run: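 Rats (298 ± 26 g), six per group, got vehicle (water, 0.5% w/v HPMC/0.1% w/v polysorbate 80) or suspended compound by oral gavage (20–2000 mg/kg). Anaesthetised 30 min post-dose; DCE-MRI began 60 min post-dose, gadoxetate given by tail-vein pump at t = 5 min, acquisition run to 60 min (1 min/volume). Hepatocyte signal derived from liver and spleen signals using extracellular fraction; k1, Vmax, KM fitted by least-squares per dose group.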
# [5] = Plasma chemistry analysis after CKA; assay type: in vivo, rat
# [6] = system: liver; experiment: Liver pathology analysis; assay type: in vivo; conditions: CKA 20, 200 or 500 mg/kg oral, rat
# [7] = Gadopentetate DCE-MRI estimation of volume fraction of extracellular space; assay type: in vivo, rat; conditions: gadopentetate 100 µmol/kg i.v., five rats, haematocrit 0.45, mean ± SEM
# How it was run: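 Healthy rats (282 ± 9 g). IntraGate FLASH DCE-MRI: ten 2 mm slices, TR 60.3 ms, TE 1.4 ms, flip 30°, 1 min/volume. Contrast given by tail-vein pump (5 ml/min) 5 min after acquisition start; acquisition continuous for 45 min. ve taken as the tissue/plasma AUC ratio, with plasma concentration equal to whole-blood concentration/(1 − Hct). Isoflurane overdose afterwards.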
# [8] = 4.7 T, plasma value assumed for liver and spleen; cited from earlier work
# [9] = rats; cited from earlier work
# [10] = humans; cited from earlier work
# [11] = system: relative liver MRI signal enhancement; conditions: healthy volunteers; cited from earlier work
# [12] = CKA 20 mg/kg oral, rat, gadoxetate 25 µmol/kg i.v.
# [13] = CKA 200 mg/kg oral, rat, gadoxetate 25 µmol/kg i.v.
# [14] = CKA 500 mg/kg oral, rat, gadoxetate 25 µmol/kg i.v.
# [15] = CKA 2000 mg/kg oral, rat, gadoxetate 25 µmol/kg i.v.
# [16] = gadoxetate 25 µmol/kg i.v. in rats given vehicle only (no CKA)
# Sequence of rat Mrp2 (rMrp2) (Q63120 whole entry): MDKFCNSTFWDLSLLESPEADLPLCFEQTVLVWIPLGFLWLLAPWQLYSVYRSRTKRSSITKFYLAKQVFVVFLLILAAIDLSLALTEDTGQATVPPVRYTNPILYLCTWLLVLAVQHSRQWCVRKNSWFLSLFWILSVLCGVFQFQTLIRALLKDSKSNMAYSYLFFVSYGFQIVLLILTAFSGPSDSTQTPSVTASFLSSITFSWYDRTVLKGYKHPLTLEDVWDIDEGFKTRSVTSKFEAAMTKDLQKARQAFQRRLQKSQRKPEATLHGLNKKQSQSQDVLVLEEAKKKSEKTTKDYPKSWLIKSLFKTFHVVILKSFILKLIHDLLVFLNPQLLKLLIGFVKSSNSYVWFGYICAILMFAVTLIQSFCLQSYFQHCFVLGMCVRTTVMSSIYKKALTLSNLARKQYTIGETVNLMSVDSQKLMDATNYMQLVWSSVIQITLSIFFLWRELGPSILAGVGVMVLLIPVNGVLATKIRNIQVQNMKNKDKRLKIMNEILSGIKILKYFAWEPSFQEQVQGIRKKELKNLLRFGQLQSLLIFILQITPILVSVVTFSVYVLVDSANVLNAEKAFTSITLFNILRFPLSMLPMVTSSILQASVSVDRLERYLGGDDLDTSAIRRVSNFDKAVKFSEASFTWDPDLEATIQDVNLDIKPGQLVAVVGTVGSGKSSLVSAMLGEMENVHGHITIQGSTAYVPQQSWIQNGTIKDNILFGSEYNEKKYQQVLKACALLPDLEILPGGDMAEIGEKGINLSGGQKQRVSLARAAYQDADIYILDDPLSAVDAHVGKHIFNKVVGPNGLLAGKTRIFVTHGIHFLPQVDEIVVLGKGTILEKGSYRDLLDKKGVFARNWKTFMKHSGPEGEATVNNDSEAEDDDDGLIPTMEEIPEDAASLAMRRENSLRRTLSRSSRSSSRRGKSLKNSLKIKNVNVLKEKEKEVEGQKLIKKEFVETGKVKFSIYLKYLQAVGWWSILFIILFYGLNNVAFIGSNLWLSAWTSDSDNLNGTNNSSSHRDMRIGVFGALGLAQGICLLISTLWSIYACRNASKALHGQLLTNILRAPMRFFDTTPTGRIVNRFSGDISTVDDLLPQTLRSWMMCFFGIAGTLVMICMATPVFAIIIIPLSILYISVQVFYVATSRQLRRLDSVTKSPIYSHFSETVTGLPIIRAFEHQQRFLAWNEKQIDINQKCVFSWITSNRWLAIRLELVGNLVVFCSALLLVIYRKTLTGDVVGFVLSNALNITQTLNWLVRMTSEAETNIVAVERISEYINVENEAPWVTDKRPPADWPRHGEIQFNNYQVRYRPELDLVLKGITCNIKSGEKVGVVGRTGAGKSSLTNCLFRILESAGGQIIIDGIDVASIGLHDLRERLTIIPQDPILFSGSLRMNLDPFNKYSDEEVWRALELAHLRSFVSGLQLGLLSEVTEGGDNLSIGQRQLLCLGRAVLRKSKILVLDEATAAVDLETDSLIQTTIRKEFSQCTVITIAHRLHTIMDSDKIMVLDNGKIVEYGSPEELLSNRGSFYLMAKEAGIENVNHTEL
structure (smiles),measurement,setting,value
C[C@]12CC[C@@H]3c4ccc(O)cc4CC[C@H]3[C@@H]1CC[C@@H]2O[C@@H]1O[C@H](C(=O)O)[C@@H](O)[C@H](O)[C@H]1O [estradiol 17-β-D-glucuronide],gadoxetate-induced MRI liver enhancement,[1]; single administration,transiently prolonged
CO[C@H]1/C=C/O[C@@]2(C)Oc3c(C)c(O)c4c(O)c(c(/C=N/N5CCN(C)CC5)c(O)c4c3C2=O)NC(=O)/C(C)=C\C=C\[C@H](C)[C@H](O)[C@@H](C)[C@@H](O)[C@@H](C)[C@H](OC(C)=O)[C@@H]1C [rifampicin],maximum hepatic MRI signal enhancement by gadoxetate,[1],reduction
N.N.[Cl][Pt][Cl] [cisplatin],maximum hepatic MRI signal enhancement by gadoxetate,[1],reduction
CO[C@H]1/C=C/O[C@@]2(C)Oc3c(C)c(O)c4c(O)c(cc(O)c4c3C2=O)NC(=O)/C(C)=C\C=C\[C@H](C)[C@H](O)[C@@H](C)[C@@H](O)[C@@H](C)[C@H](OC(C)=O)[C@@H]1C [rifamycin],maximum hepatic MRI signal enhancement by gadoxetate,[1],reduction
CC(C)NCC(O)COc1cccc2ccccc12 (stereo not shown) [propranolol hydrochloride],maximum hepatic MRI signal enhancement by gadoxetate,[1],reduction
"O=C(O)c1cc2cc(O)ccc2n1Cc1ccc(Cl)c(C(F)(F)F)c1 [CKA, 1-(4-chloro-3-trifluoromethyl-benzyl)-5-hydroxy-1-H-indole-2-carboxylic acid]",IC50,[2],130 µM
same,IC50,[3],68.5 µM
same,"effect on the kinetic parameters k1, Vmax and KM of gadoxetate","[4]; CKA 20 mg/kg oral, compared with vehicle",no significant effect
same,"Vmax, gadoxetate efflux into bile",[4]; [12],2.9 ± 0.4 µmol/s
same,"k1, rate of gadoxetate uptake into the hepatocyte",[4]; [12],26.1 ± 3.3 µmol/s
same,"Vmax, gadoxetate efflux into bile",[4]; [13],0.6 ± 0.2 µmol/s
same,"k1, rate of gadoxetate uptake into the hepatocyte",[4]; [13],6.6 ± 1.9 µmol/s
same,gadoxetate enhancement of the bowel (images),[4]; CKA 500 mg/kg oral,no enhancement
same,"Vmax, gadoxetate efflux into bile",[4]; [14],0.1 ± 0.1 µmol/s
same,"k1, rate of gadoxetate uptake into the hepatocyte",[4]; [14],1.7 ± 0.4 µmol/s
same,"Vmax, gadoxetate efflux into bile",[4]; [15],0.1 ± 0.1 µmol/s
same,"k1, rate of gadoxetate uptake into the hepatocyte",[4]; [15],1.2 ± 0.2 µmol/s
same,rate of gadoxetate uptake into the liver and clearance from the liver into the GI tract (images),"[4]; CKA 200 and 500 mg/kg oral, compared with vehicle",marked and dose-dependent reduction
same,plasma bile acids,"[5]; CKA 20-2000 mg/kg oral, rat",marked dose-dependent increases
same,plasma total bilirubin,"[5]; CKA 20-2000 mg/kg oral, rat",marked dose-dependent increases
same,plasma ALT levels,"[5]; CKA 20-2000 mg/kg oral, rat, most evident at 500 and 2000 mg/kg",dose-related increase
same,plasma ALT value,"[5]; single animal with necrosis, CKA 2000 mg/kg",344 IU/l
same,liver histology (H&E liver sections),[6],no histological features indicative of drug-induced hepatotoxicity
C[C@]12C=CC(=O)C=C1CC[C@@H]1[C@@H]2[C@@H](O)C[C@@]2(C)[C@H]1CC[C@]2(O)C(=O)CO [prednisolone],maximum hepatic MRI signal enhancement by gadoxetate,[1],reduction
COc1cccc2c1C(=O)c1c(O)c3c(c(O)c1C2=O)C[C@@](O)(C(=O)CO)C[C@@H]3O[C@H]1C[C@H](N)[C@H](O)[C@H](C)O1 [doxorubicin hydrochloride],maximum hepatic MRI signal enhancement by gadoxetate,[1],reduction
O=C1OC(c2ccc(O)c(S(=O)(=O)O)c2)(c2ccc(O)c(S(=O)(=O)O)c2)c2c(Br)c(Br)c(Br)c(Br)c21 [bromosulfophthalein],maximum hepatic MRI signal enhancement by gadoxetate,[1],reduction
O=C([O-])CN(CCN(CC(=O)[O-])CC(=O)O)CCN(CC(=O)[O-])CC(=O)O.[Gd+3] [gadopentetate],liver fractional extracellular space (AUC ratio tissue/plasma),[7],0.23 ± 0.02
same,spleen fractional extracellular space (AUC ratio tissue/plasma),[7],0.43 ± 0.02
same,relaxivity r1,[8],3.8 s⁻¹ mM⁻¹
CCOc1ccc(C[C@@H](CN(CCN(CC(=O)[O-])CC(=O)[O-])CC(=O)[O-])N(CC(=O)[O-])CC(=O)[O-])cc1.[Gd+3].[H+].[H+] [gadoxetate],"Vmax, gadoxetate efflux into bile",[4]; [16],2.9 ± 0.3 µmol/s
same,"k1, rate of gadoxetate uptake into the hepatocyte",[4]; [16],29.4 ± 3.0 µmol/s
same,"gadoxetate clearance, biliary",[9],70%
same,"gadoxetate clearance, renal",[9],30%
same,"excreted via each route (biliary, renal)",[10],50%
same,relaxivity r1,[8],5.9 s⁻¹ mM⁻¹
C=CC1=C(C)/C(=C/c2[nH]c(Cc3[nH]c(/C=C4\NC(=O)C(C)=C4C=C)c(C)c3CCC(=O)O)c(CCC(=O)O)c2C)NC1=O [bilirubin],maximum hepatic MRI signal enhancement by gadoxetate,[1],reduction
CC[C@H]1OC(=O)[C@H](C)[C@@H](O[C@H]2C[C@@](C)(OC)[C@@H](O)[C@H](C)O2)[C@H](C)[C@@H](O[C@@H]2O[C@H](C)C[C@H](N(C)C)[C@H]2O)[C@](C)(O)C[C@@H](C)C(=O)[C@H](C)[C@@H](O)[C@]1(C)O [erythromycin],relative liver MRI signal enhancement versus control subjects,[11],did not show a statistically significant difference
